This note sets out measurements from ChEMBL document CHEMBL3526139, “Clinical pharmacokinetics, metabolism, and drug-drug interaction of carfilzomib” (Drug Metab Dispos, 2013).

Series [1] addresses T1, CYP3A (Homo sapiens, UniProt P08684+P20815+P24462+Q9HB55). Description: Inhibition of CYP3A in human liver microsomes assessed as substrate metabolite formation using midazolam as substrate measured after 5 mins by LC-MS/MS analysis. The note with it: probe midazolam. The class given is ADME. The method in brief:
(§1)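 Pooled HLM from 16 donors were incubated at 37°C in duplicate with carfilzomib 0.01–10 µM and probe substrate at about its Km. Substrates were phenacetin, amodiaquine, diclofenac, S-mephenytoin, dextromethorphan, testosterone and midazolam. Protein was 0.1 mg/mL, or 0.05 mg/mL with midazolam. Reactions ran 5 min without preincubation, then were quenched with acetonitrile. Metabolites were measured by LC-MS/MS relative to 0.5% acetonitrile controls.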

The target in series [2] is T1, CYP3A. Kind of series: Inhibition of CYP3A in human liver microsomes assessed as substrate metabolite formation using testosterone as substrate measured after 5 mins by LC-MS/MS analysis. The class given is ADME. Conditions: probe testosterone; call rule not given here. The method in brief:
as §1
(Liver microsomes are vesicles of endoplasmic reticulum, rich in cytochrome P450 enzymes.)

Series [3] addresses T1, CYP3A. Description: Inhibition of CYP3A in human liver microsomes assessed as substrate metabolite formation using midazolam as substrate preincubated with microsomes for 30 mins prior to substrate addition measured after 5 mins by LC-MS/MS analysis. The series is classed as ADME. The note with it: probe midazolam. The method in brief: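 HLM (16-donor pool) were preincubated 30 min with carfilzomib 0.01–10 µM before addition of midazolam or testosterone at about Km. Metabolite formation was measured by LC-MS/MS after 5 min, in duplicate, relative to 0.5% acetonitrile controls.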

The target in series [4] is T2, Cytochrome P450 3A (Homo sapiens, UniProt P08684+P20815+Q9HB55+P24462). Description: Time-dependent inhibition of CYP3A in human liver microsomes assessed as testosterone 6-hydroxylation using testosterone as substrate by LC-MS/MS analysis in presence of NADPH. The series is classed as ADME. The gist of the method: (§2)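 Pooled HLM (16 donors) given carfilzomib 0.01–10 µM in duplicate at 37°C with a 30-min preincubation before probe substrate was added. Substrate was set near Km (testosterone Km 100 µM; midazolam Km 3.8 µM). Protein was 0.1 mg/mL, or 0.05 mg/mL with midazolam. Metabolite formation was read by LC-MS/MS after 5 min and expressed relative to 0.5% acetonitrile controls to give IC50.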

Series [5] in a line: Plasma protein binding in iv dosed human multiple myeloma patient at 15 mg/m'2 in first cycle and escalated to 20 mg/m'2 thereafter administered on days 1, 2, 8, 9, 15 and 16 of 28-day cycle over 2 to 10 mins by LC-MS/MS analysis. The series is classed as ADME, organism-based. The note with it: read-out: PPB (converted). The gist of the method:
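Plasma taken at end of administration and 5 min after, on Days 1 and 15 of Cycle 1 and Day 15 of Cycle 2, was dialyzed 6 h at 37°C against pH 7.4 sodium phosphate buffer by rapid equilibrium dialysis. Samples were matrix-matched, extracted by acetonitrile precipitation and quantified by LC-MS/MS.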

The nature of series [6]: Cmax in human patient with relapsed solid tumor at 20 mg/m'2, iv administered on days 1, 2, 8, 9 15 and 16 of 28-day cycle over 2 to 10 mins measured on day 1 of cycle 1 by LC-MS/MS analysis. On the set-up: route intravenous. Conditions: in vivo. The class given is ADME, organism-based. The gist of the method: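 Patients with relapsed solid tumors (n=3) received carfilzomib IV at 20 mg/m2. Plasma was sampled on Days 1 and 16 of Cycle 1 before dosing, at end of administration, and at 5, 15, 30 min and 1, 2, 4 h after. Samples underwent solid phase extraction and LC-MS/MS with d10-carfilzomib internal standard over 0.100–200 ng/mL. Parameters were derived noncompartmentally (constant IV infusion model) from actual elapsed time from infusion start.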

In another series the target is T3, Cytochrome P450 2C8 (Homo sapiens, UniProt P10632).
T3 sequence (P10632 whole entry): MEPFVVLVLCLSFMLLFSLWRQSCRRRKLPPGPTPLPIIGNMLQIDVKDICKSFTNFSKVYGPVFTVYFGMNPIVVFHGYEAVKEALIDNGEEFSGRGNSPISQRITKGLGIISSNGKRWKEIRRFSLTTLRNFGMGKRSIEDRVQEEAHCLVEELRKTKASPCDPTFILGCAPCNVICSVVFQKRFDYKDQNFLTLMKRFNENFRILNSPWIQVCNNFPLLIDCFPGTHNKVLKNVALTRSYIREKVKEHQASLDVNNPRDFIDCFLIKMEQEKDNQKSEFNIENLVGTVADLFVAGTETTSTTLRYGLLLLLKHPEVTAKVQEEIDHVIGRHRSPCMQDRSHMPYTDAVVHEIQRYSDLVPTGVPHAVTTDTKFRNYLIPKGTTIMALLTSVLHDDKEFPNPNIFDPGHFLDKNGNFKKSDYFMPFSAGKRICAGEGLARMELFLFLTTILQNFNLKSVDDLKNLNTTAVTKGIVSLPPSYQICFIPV
Description: Inhibition of CYP2C8 in human liver microsomes using amodiaquine as substrate after 5 mins by LC-MS/MS analysis. The series is classed as ADME. The method in brief:
as §1

The next series concerns the target Cytochrome P450 2C9 (Homo sapiens, UniProt P11712). Description: Inhibition of CYP2C9 in human liver microsomes using diclofenac as substrate after 5 mins by LC-MS/MS analysis. The class given is ADME. The method in brief: as §1
In another series the test system is Plasma. Kind of series: Drug metabolism in plasma of iv dosed human patient with relapsed and refractory hematological malignancies assessed as morpholino-hPhe-Leu-Phe-Leu-diol metabolite formation administered on days 1, 2, 8, 9, 15 and 16 of 28-day cycle over 2 to 10 mins by LC-MS/MS analysis. The class given is ADME, organism-based. The note with it: in vivo.

For series [7], the target named is T2, Cytochrome P450 3A. Kind of series: Time-dependent inhibition of CYP3A in human liver microsomes assessed as testosterone 6-hydroxylation using testosterone as substrate measured after 25-fold diution by LC-MS/MS analysis in presence of NADPH. The class given is ADME. The method in brief: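 Pooled HLM (16 donors, mixed gender) preincubated in duplicate with carfilzomib 0, 0.5, 1, 3, 5 and 8 µM plus NADPH-generating system (1 mM NADP, 5 mM glucose-6-phosphate, 1 unit/mL G6PDH) for 0–30 min. Microsomal protein in preincubation: 2.5 mg/mL (testosterone) or 1.25 mg/mL (midazolam). Aliquots then diluted 25-fold into 50 mM potassium phosphate, 3 mM MgCl2, 1 mM EDTA, pH 7.4. Residual activity measured over 5 min with testosterone 200 µM or midazolam 40 µM plus NADPH-generating mixture, 37°C. KI and kinact derived.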

The target of series [8] is T2, Cytochrome P450 3A. Description: Time-dependent inhibition of CYP3A in human liver microsomes assessed as midazolam 1'-hydroxylation using midazolam as substrate by LC-MS/MS analysis in presence of NADPH. The series is classed as ADME. The gist of the method: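 HLM (1.25 mg/mL for midazolam) were preincubated in duplicate with carfilzomib 0, 0.5, 1, 3, 5, 8 µM plus an NADPH-generating system for 0–30 min. Mixtures were diluted 25-fold into pH 7.4 phosphate/MgCl2/EDTA buffer containing midazolam 40 µM and NADPH system for 5 min. Residual activity by LC-MS/MS gave KI and kinact.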

The target of series [9] is T2, Cytochrome P450 3A. Description: Time-dependent inhibition of CYP3A in human liver microsomes preincubated for 30 mins with carfilzomib by LC-MS/MS analysis. The note with it: microsomes. The class given is ADME. The gist of the method: as §2
The target of the next series is Cytochrome P450 2C19 (Homo sapiens, UniProt P33261). Description: Drug metabolism in pooled human hepatocytes assessed as disapperance rate at 1 uM by LC-MS/MS analysis in presence of 10 uM CYP2C19 inhibitor (+)-N-3-benzylnirvanol. The class given is ADME, cell-based, Hepatocyte. The method in brief: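 Pooled human hepatocytes in suspension (~0.5 x 10^6 viable cells/mL) were incubated with 1 µM carfilzomib at 37°C under 5% CO2, with or without isoform-selective CYP chemical inhibitors. Reactions were quenched with acetonitrile at 0, 15, 30, 60 and 120 min. Carfilzomib was quantified by non-validated LC-MS/MS after protein precipitation.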

As usually defined, the IC50 is the concentration that gives 50% inhibition. In general, Cmax refers to the peak of the concentration-time curve.

Sequence of Cytochrome P450 2C19 (P33261 whole entry, canonical isoform): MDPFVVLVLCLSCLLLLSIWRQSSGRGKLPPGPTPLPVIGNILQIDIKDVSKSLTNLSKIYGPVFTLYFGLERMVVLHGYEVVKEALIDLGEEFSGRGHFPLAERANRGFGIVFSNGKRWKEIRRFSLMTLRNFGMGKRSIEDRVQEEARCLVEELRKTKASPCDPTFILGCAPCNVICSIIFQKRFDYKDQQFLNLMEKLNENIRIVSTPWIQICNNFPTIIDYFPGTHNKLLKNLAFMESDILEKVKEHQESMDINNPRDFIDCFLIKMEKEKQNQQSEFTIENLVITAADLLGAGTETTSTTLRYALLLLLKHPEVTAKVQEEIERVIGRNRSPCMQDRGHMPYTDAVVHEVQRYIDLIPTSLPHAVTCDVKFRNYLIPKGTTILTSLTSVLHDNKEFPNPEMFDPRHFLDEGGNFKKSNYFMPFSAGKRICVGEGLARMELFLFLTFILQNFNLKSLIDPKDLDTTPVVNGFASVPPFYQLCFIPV
Sequence of Cytochrome P450 2C9 (P11712 whole entry): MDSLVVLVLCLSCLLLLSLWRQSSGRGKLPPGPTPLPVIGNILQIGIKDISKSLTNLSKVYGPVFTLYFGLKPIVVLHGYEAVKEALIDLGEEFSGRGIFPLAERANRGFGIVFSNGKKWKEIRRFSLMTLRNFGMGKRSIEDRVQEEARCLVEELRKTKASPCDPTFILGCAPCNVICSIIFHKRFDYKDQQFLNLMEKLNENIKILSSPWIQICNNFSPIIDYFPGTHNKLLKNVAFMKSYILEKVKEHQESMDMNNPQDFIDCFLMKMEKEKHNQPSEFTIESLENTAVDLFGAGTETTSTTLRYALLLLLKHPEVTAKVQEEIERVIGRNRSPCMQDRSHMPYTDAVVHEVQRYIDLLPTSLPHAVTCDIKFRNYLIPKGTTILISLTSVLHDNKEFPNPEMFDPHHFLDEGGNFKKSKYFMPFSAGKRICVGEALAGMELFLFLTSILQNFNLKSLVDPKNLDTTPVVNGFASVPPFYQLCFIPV

Regarding `CC(C)C[C@H](NC(=O)[C@H](CCc1ccccc1)NC(=O)CN1CCOCC1)C(=O)N[C@@H](Cc1ccccc1)C(=O)N[C@@H](CC(C)C)C(=O)[C@@]1(C)CO1` [CARFILZOMIB], the IC50 at 5 min at CYP3A [1] was 1700 nM; at CYP3A [2], more than 10000 nM; at CYP3A [3] it was 490 nM. The “inhibition (INH)” value is “Active” on Cytochrome P450 3A [4], “Active” at Cytochrome P450 3A [7], “Active” at Cytochrome P450 3A [8] and “Dose-dependent effect” at Cytochrome P450 3A [9]. For the same compound, the fraction unbound in [5] was 0.024. Also, the peak concentration (Cmax) in series [6] stood at 2760 ng/mL. Further, the IC50 at Cytochrome P450 2C8 and at Cytochrome P450 2C9 was more than 10000 nM throughout. Moreover, the Drug metabolism entry in the series on Plasma was “metabolite_detected”; at Cytochrome P450 2C19, 0.016 min⁻¹.
